From ChEMBL document CHEMBL3102834, “Discovery of 5-substituted pyrrolo[2,3-d]pyrimidine antifolates as dual-acting inhibitors of glycinamide ribonucleotide formyltransferase and 5-aminoimidazole-4-carboxamide ribonucleotide formyltransferase in de novo purine nucleotide biosynthesis: implications of inhibiting …” (J Med Chem, 2013)
Each block holds one compound with its values, some of them ahead of it. The source made the active and inactive calls. No cut-off for these calls is given here.

Tests used:
[1] = system: KB; assay: Cytotoxicity against human KB cells expressing human RFC/FRalpha/PCFT after 96 hrs by CellTitre-Blue fluorescence assay in presence of adenosine; format: functional, cell-based
In short: (§1)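 KB cells were grown in FF-RPMI with DFBS and 2 nM LCV, exposed to antifolate (0–1 μM) for 96 h at 37 °C, and read by CellTiter-Blue fluorescence. IC50 was taken from dose–response curves relative to untreated cells. Protection arms added adenosine 60 μM, thymidine 10 μM, AICA 320 μM, or folic acid 200 nM. Means of 3–10 experiments.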

[2] = Cytotoxicity against chinese hamster RT16 cells expressing human FRalpha after 96 hrs by CellTitre-Blue fluorescence assay in presence of folic acid; format: functional, cell-based; conditions: Cricetulus griseus, RT16, 96 h
In short: (§2)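 CHO sublines were grown in FF-RPMI/DFBS; transfectants were maintained with G418. Cells were exposed to antifolate (0–1 μM) for 96 h at 37 °C with 2 nM LCV (RT16) or 25 nM LCV (R2/PCFT4). PC43-10 cells were grown in standard RPMI1640/DFBS instead. FRα specificity was tested by adding 200 nM folic acid. Viable cells were read by CellTiter-Blue fluorescence (ex 560/em 590), and IC50 was taken from dose–response curves; means of 3–10 experiments.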

[3] = system: R2; assay: Cytotoxicity against chinese hamster R2 cells after 96 hrs by CellTitre-Blue fluorescence assay; conditions: Cricetulus griseus, R2, 96 h
[4] = system: KB; assay: Cytotoxicity against human KB cells expressing human RFC/FRalpha/PCFT after 96 hrs by CellTitre-Blue fluorescence assay in presence of AICA; format: functional, cell-based; in short: as §1
[5] = Cytotoxicity against chinese hamster R2(VC) cells after 96 hrs by CellTitre-Blue fluorescence assay; format: functional, cell-based; conditions: Cricetulus griseus; in short: as §2
[6] = system: KB; assay: Cytotoxicity against human KB cells expressing human RFC/FRalpha/PCFT after 96 hrs by CellTitre-Blue fluorescence assay in presence of thymidine; format: functional, cell-based; in short: as §1
[7] = molecular target: Folate receptor alpha (Homo sapiens) (UniProt P15328); assay: Displacement of [3H]folic acid from human FRalpha expressed in chinese hamster RT16 cells after 15 mins by scintillation counting analysis; format: cell-based
In short: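 FRα-expressing RT16 CHO cells (~1.5 × 10^6) were grown as monolayers. Bound folates were stripped with ice-cold acetate buffer (pH 3.5), then neutralised with HEPES-buffered saline (pH 7.4). Cells were then competed with [3H]folic acid against graded unlabelled ligand. Bound label read by scintillation, normalised to Folin-phenol protein (pmol/mg). Relative affinity = inverse molar ratio for 50% displacement, folic acid set at 1. Three experiments.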

[8] = system: KB; assay: Cell cycle arrest in human KB cells assessed as accumulation at G2/M phase at 1 uM after 96 hrs by propidium iodide staining-based flow cytometry (reference value: 13.2%); format: functional
[9] = system: KB; assay: Cytotoxicity against human KB cells expressing human RFC/FRalpha/PCFT after 96 hrs by CellTitre-Blue fluorescence assay; format: functional, cell-based; in short: as §1
[10] = system: KB; assay: Cell cycle arrest in human KB cells assessed as accumulation at sub-G1 phase at 1 uM after 96 hrs by propidium iodide staining-based flow cytometry (reference value: 3.5%); format: functional
[11] = system: KB; assay: Induction of apoptosis in human KB cells assessed as late apoptotic cells at 1 uM after 96 hrs by Annexin V-FITC/7-AAD staining-based flow cytometry (reference value: 2.09%); format: functional
[12] = Cytotoxicity against chinese hamster RT16 cells expressing human FRalpha after 96 hrs by CellTitre-Blue fluorescence assay; format: functional, cell-based; conditions: Cricetulus griseus, RT16, 96 h; in short: as §2
[13] = system: KB; assay: Cell cycle arrest in human KB cells assessed as accumulation at G1/G0 phase at 1 uM after 48 hrs by propidium iodide staining-based flow cytometry relative to control; format: functional
[14] = system: KB; assay: Induction of apoptosis in human KB cells assessed as early apoptotic cells at 1 uM after 96 hrs by Annexin V-FITC/7-AAD staining-based flow cytometry (reference value: 0.485%); format: functional
[15] = system: KB; assay: Cytotoxicity against human KB cells expressing human RFC/FRalpha/PCFT after 96 hrs by CellTitre-Blue fluorescence assay in presence of thymidine/adenosine; format: functional, cell-based; in short: as §1
[16] = system: KB; assay: Cell cycle arrest in human KB cells assessed as accumulation at G1/G0 phase at 1 uM after 96 hrs by propidium iodide staining-based flow cytometry (reference value: 67.4%); format: functional
[17] = system: KB; assay: Cytotoxicity against human KB cells expressing human RFC/FRalpha/PCFT assessed as depletion of ATP pools at 1 uM after 24 hrs by ion-pair HPLC analysis; format: functional
In short: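 KB cells in FF-RPMI/10% DFBS with 2 mM glutamine and 2 nM LCV were exposed to 1 μM drug for 24 h. They were trypsinized and washed, and nucleotides were extracted. ATP was quantified by reversed-phase ion-pair HPLC on a C18 column. Results are means ± standard errors.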

[18] = Cytotoxicity against chinese hamster PC43-10 cells expressing human RFC after 96 hrs by CellTitre-Blue fluorescence assay; format: functional, cell-based; conditions: Cricetulus griseus, PC43-10, 96 h; in short: as §2
[19] = system: KB; assay: Cell cycle arrest in human KB cells assessed as accumulation at S phase at 1 uM after 96 hrs by propidium iodide staining-based flow cytometry (reference value: 15.9%); format: functional
[20] = system: KB; assay: Cytotoxicity against human KB cells expressing human RFC/FRalpha/PCFT after 96 hrs by CellTitre-Blue fluorescence assay in presence of adenosine/AICA/thymidine; format: functional, cell-based; in short: as §1
[21] = system: KB; assay: (§3) Inhibition of GARFTase in human KB cells assessed as incorporation of [14C]-glycine into [14C]-formyl GAR incubated 30 mins prior to [14C]-glycine addition measured after 16 hrs by radiometric assay in presence of azaserin; format: cell-based
In short: (§4)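 KB cells were preincubated 1 h in folate- and glutamine-free medium with 2 nM LCV and a range of drug concentrations. Azaserine (4 μM final) was added for 30 min, then 2 mM glutamine and [14C(U)]glycine (0.1 mCi/L) for 16 h at 37 °C. TCA extracts were ether-washed and run on AG1×8 anion exchange. [14C]formyl GAR was measured per mg protein, and IC50 was set against DMSO controls; three experiments.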

[22] = as §3; format: cell-based; in short: as §4
[23] = system: KB; assay: Cytotoxicity against human KB cells expressing human RFC/FRalpha/PCFT after 96 hrs by CellTitre-Blue fluorescence assay in presence of folic acid; format: functional, cell-based; in short: as §1
[24] = system: KB; assay: Induction of apoptosis in human KB cells assessed as necrotic cells at 1 uM after 96 hrs by Annexin V-FITC/7-AAD staining-based flow cytometry (RVB = 7.80%); format: functional
[25] = system: KB; assay: Induction of apoptosis in human KB cells assessed as viable cells at 1 uM after 96 hrs by Annexin V-FITC/7-AAD staining-based flow cytometry (RVB = 89.6%); format: functional; conditions: read-out: Activity
[26] = system: R2; assay: Cytotoxicity against chinese hamster R2 cells expressing human PCFT4 after 96 hrs by CellTitre-Blue fluorescence assay; format: functional, cell-based, Cricetulus griseus; conditions: R2, 96 h
[27] = molecular target: Bifunctional purine biosynthesis protein ATIC (Homo sapiens) (UniProt P31939); assay: Inhibition of AICARFTase in human KB cells assessed as phosphorylated AMPK at 10 mM after 48 hrs by Western blot analysis; format: cell-based
In short: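 KB cells were treated for 48 h with 10 μM thymidine, or with AMPK activators (metformin 10 mM, AICA 1 mM, AICAR 1 mM) against a water/DMSO vehicle. Cells were sonicated in 10 mM Tris-HCl pH 7.0 with protease/phosphatase inhibitors. 90 μg protein was run on 4–20% SDS gels and blotted for phospho-AMPK, total AMPK and β-actin, with infrared detection.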

[28] = system: KB; assay: Cytotoxicity against human KB cells at 10 mM after 96 hrs by CellTitre-Blue fluorescence assay; format: functional; conditions: read-out: GI
In short: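 KB cells were exposed for 96 h at 37 °C to metformin (0–10 mM) or AICA (0–2 mM) in FF-RPMI/DFBS with 2 nM LCV. Growth was read by CellTiter-Blue fluorescence relative to drug-free cells.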

Sequence of Folate receptor alpha (Homo sapiens) (P15328 25-234 limits assumed): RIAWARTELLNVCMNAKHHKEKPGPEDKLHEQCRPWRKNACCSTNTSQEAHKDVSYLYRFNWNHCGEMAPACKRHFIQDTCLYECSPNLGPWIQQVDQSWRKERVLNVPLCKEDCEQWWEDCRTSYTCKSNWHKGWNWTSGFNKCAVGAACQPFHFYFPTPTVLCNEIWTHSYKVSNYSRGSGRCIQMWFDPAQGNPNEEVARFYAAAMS
Sequence of Bifunctional purine biosynthesis protein ATIC (Homo sapiens) (P31939 whole entry, looked up): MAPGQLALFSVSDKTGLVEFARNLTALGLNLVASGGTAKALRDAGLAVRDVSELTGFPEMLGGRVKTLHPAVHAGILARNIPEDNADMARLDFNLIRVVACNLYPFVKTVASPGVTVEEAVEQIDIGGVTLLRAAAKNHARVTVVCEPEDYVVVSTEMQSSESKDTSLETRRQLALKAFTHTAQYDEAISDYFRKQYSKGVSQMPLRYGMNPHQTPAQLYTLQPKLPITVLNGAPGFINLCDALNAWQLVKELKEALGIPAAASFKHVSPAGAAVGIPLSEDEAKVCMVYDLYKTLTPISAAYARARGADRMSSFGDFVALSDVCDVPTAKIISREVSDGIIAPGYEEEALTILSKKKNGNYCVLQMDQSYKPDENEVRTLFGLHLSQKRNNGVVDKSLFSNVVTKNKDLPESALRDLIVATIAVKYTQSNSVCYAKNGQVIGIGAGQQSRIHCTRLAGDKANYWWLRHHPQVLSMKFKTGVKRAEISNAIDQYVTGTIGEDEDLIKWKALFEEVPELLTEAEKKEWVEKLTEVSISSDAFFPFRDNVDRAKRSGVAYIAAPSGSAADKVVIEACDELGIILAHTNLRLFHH

SMILES: Nc1nc2[nH]cc(CCCc3ccc(C(=O)N[C@@H](CCC(=O)O)C(=O)O)cc3)c2c(=O)[nH]1
Activity [1]: inactive
IC50 [2]: > 1000 nM
IC50 [3]: > 1000 nM
Activity [4]: Active
IC50 [5]: > 1000 nM
Activity [6]: Active

SMILES: Nc1nc2c(c(=O)[nH]1)C[C@@H](CCc1ccc(C(=O)N[C@@H](CCC(=O)O)C(=O)O)cc1)CN2 [LOMETREXOL]
IC50 [5]: > 1000 nM

inhibition [7]: inactive
SMILES: CN(Cc1cnc2nc(N)nc(N)c2n1)c1ccc(C(=O)N[C@@H](CCC(=O)O)C(=O)O)cc1 [METHOTREXATE]
IC50 [5]: > 1000 nM

SMILES: Nc1nc2[nH]cc(CCc3ccc(C(=O)N[C@@H](CCC(=O)O)C(=O)O)cc3)c2c(=O)[nH]1 [PEMETREXED]
Activity [8]: 7.5%
IC50 [9]: 9.94 nM
IC50 [2]: > 1000 nM
Activity [10]: 17.3%
Activity [11]: 4.56%
IC50 [12]: 18.2 nM
Activity [13]: Active
Activity [14]: 30.6%
Activity [15]: inactive
Activity [16]: 47.8%
inhibition at 1 µM [17]: 60%
IC50 [3]: > 1000 nM
IC50 [18]: 30.6 nM
Activity [19]: 27.5%
Activity [20]: Active
inhibition [21]: Dose-dependent effect
IC50 [22]: 11.7 nM
IC50 [5]: > 1000 nM
IC50 [23]: 690 nM
Activity [24]: 0.271%
viability at 1 µM [25]: 64.6%

SMILES: Nc1nc2[nH]c(CCCCCc3ccc(C(=O)N[C@@H](CCC(=O)O)C(=O)O)cc3)cc2c(=O)[nH]1
IC50 [26]: > 1000 nM
IC50 [5]: > 1000 nM

SMILES: Nc1nc2[nH]c(CCCCCCc3ccc(C(=O)N[C@@H](CCC(=O)O)C(=O)O)cc3)cc2c(=O)[nH]1
IC50 [26]: > 1000 nM
IC50 [5]: > 1000 nM

inhibition [27]: inactive
SMILES: CN(C)C(=N)NC(=N)N [METFORMIN]
inhibition of growth at 10000 µM [28]: 32%
